Laboratory results published in ChEMBL document CHEMBL1127020, “3-Quinolinecarboxamides. A series of novel orally-active antiherpetic agents” (1993).
In brackets after ≈: the same amount, converted by molar mass. Activity calls are given as the source filed them. The calls are words filed in the database; no cut-off is given here.

Tests used:
Human alphaherpesvirus 2 [1] = assay: In vitro maximum tolerated level against herpes simplex virus-2 (HSV-2) by plaque-reduction assay in vero cells; format: functional
Human alphaherpesvirus 2 [2] = assay: (§1) In vitro minimum inhibitory concentration against herpes simplex virus-2 (HSV-2) by plaque-reduction assay in vero cells; format: functional
Human alphaherpesvirus 2 [3] = assay: In vivo maximum tolerated dose against herpes simplex virus-2 (HSV-2) by oral administration in female mice; format: functional
Human alphaherpesvirus 2 [4] = assay: (§2) Minimum effective dose against herpes simplex virus-2 (HSV-2) by oral administration in female mice.; format: functional, organism-based
Summary of the method: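 Swiss female ICR mice (13–15 g) infected intravaginally with HSV-2 (Curtis) at a dose set for 80% mortality. Compound suspended in 1% gum tragacanth/2% Tween 80, given intragastrically at serial 2-fold doses, 20 mice per dose, 2 h before infection then twice daily for 5 d. Mortality followed 14 d; MED = lowest dose with survival differing from placebo (Mantel-Cox, Breslow).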

Human alphaherpesvirus 2 [5] = assay: as §2; format: functional; details: Human alphaherpesvirus 2, po; read-out: MED
Human alphaherpesvirus 2 [6] = assay: as §1; format: functional, organism-based
Summary of the method: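 Vero monolayers (2 days old, confluent; Hank's MEM + 5% inactivated FCS, 37 °C, 2% CO2) infected with ~80 PFU; after 1-h adsorption, overlay of M199/5% FCS with 1:150 human immune serum globulin plus serial 2-fold compound dilutions (1:200 from DMSO). 3 d incubation, glutaraldehyde fix, crystal violet stain, plaque count. MIC = lowest concentration giving 50% plaque reduction; mean of ≥2 experiments.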

Row | Compound | MTL (Human alphaherpesvirus 2 [1]) | MIC (Human alphaherpesvirus 2 [2]) | MTD (Human alphaherpesvirus 2 [3]) | MED (Human alphaherpesvirus 2 [4]) | minimal effective dose (Human alphaherpesvirus 2 [5]) | MIC (Human alphaherpesvirus 2 [6])
1 | CCn1cc(C(N)=O)c(=O)c2ccc(-c3c(C)cncc3C)cc21 | 12.5 µg/mL | 9.9 µg/mL (≈ 30.8 µM) | 25 mg/kg | inactive |  | 
2 | CCn1cc(C(N)=O)c(=O)c2ccc(-c3ccno3)cc21 | 12.5 µg/mL | 5 µg/mL (≈ 17.6 µM) | >200 mg/kg | inactive |  | 
3 | CCn1c(=O)c(C(N)=O)c(O)c2ccc(-c3ccncc3)cc21 | 6.25 µg/mL | 2.1 µg/mL (≈ 6.79 µM) | 100 mg/kg |  | 100 mg/kg | 
4 | CCn1cc(C(N)=O)c(=O)c2ccc(-c3cc(C)no3)cc21 | >100 µg/mL | 12 µg/mL (≈ 40.4 µM) | >200 mg/kg | inactive |  | 
5 | NC(=O)c1cn(-c2ccc(C(F)(F)F)cc2)c2cc(-c3ccncc3)ccc2c1=O | >100 µg/mL | 1 µg/mL (≈ 2.44 µM) | 50 mg/kg | inactive |  | 
6 | CCCCCn1cc(C(N)=O)c(=O)c2ccc(-c3ccncc3)cc21 | 6.25 µg/mL | 4.8 µg/mL (≈ 14.3 µM) | 50 mg/kg | inactive |  | 
7 | NC(=O)c1cn(-c2ccc(F)cc2F)c2cc(-c3ccncc3)ccc2c1=O | 3.1 µg/mL | 2.2 µg/mL (≈ 5.83 µM) | <25 mg/kg | inactive |  | 
8 | Cc1cc(-c2ccc3c(=O)c(C(N)=O)cn(-c4ccc(F)cc4)c3c2)sn1 | >100 µg/mL | 0.25 µg/mL (≈ 0.659 µM) | >100 mg/kg | inactive |  | 
9 | NC(=O)c1cn(-c2ccc(F)cc2)c2cc(-c3ccccc3)ccc2c1=O | 12.5 µg/mL | 0.82 µg/mL (≈ 2.29 µM) | >200 mg/kg | inactive |  | 
10 | Cc1ccc(-n2cc(C(N)=O)c(=O)c3ccc(-c4ccncc4)cc32)cc1C | >100 µg/mL | 1 µg/mL (≈ 2.71 µM) | >200 mg/kg | inactive |  | 
11 | C=CCn1cc(C(N)=O)c(=O)c2ccc(-c3ccncc3)cc21 | 6.25 µg/mL | 2.9 µg/mL (≈ 9.5 µM) | <50 mg/kg | inactive |  | 
12 | Cc1ccc(-n2cc(C(N)=O)c(=O)c3ccc(-c4ccncc4)cc32)cc1 | >25 µg/mL | 0.63 µg/mL (≈ 1.77 µM) | 50 mg/kg | inactive |  | 
13 | CCn1cc(C(N)=O)c(=O)c2ccc(-c3ccccn3)cc21 | 25 µg/mL | 14 µg/mL (≈ 47.7 µM) | 100 mg/kg | inactive |  | 
14 | NC(=O)c1cn(-c2ccccc2F)c2cc(-c3ccncc3)ccc2c1=O | 1.6 µg/mL |  | 100 mg/kg | inactive |  | inactive
15 | CCn1cc(C(N)=O)c(=O)c2ccc(-c3cccnc3)cc21 | 50 µg/mL | 12 µg/mL (≈ 40.9 µM) | 100 mg/kg | inactive |  | 
16 | COc1ccc(-n2cc(C(N)=O)c(=O)c3ccc(-c4ccncc4)cc32)cc1 | >25 µg/mL | 1.3 µg/mL (≈ 3.5 µM) | 50 mg/kg | inactive |  | 
17 | NC(=O)c1cn(C2CC2)c2cc(-c3ccncc3)ccc2c1=O | 25 µg/mL | 4 µg/mL (≈ 13.1 µM) | 25 mg/kg | inactive |  | 
18 | CCCCn1cc(C(N)=O)c(=O)c2ccc(-c3ccncc3)cc21 | 6.25 µg/mL | 5.2 µg/mL (≈ 16.2 µM) | 50 mg/kg | inactive |  | 
19 | NC(=O)c1cn(Cc2ccc(Cl)c(Cl)c2)c2cc(-c3ccncc3)ccc2c1=O | >100 µg/mL | 1.7 µg/mL (≈ 4.01 µM) | >100 mg/kg | inactive |  | 
20 | Cn1cc(C(N)=O)c(=O)c2ccc(-c3ccncc3)cc21 | >25 µg/mL | 4.6 µg/mL (≈ 16.5 µM) | 25 mg/kg | inactive |  | 
21 | Cc1cc(-c2ccc3c(=O)c(C(N)=O)cn(-c4ccc(F)cc4)c3c2)on1 | >100 µg/mL | 0.26 µg/mL (≈ 0.716 µM) | >200 mg/kg | inactive |  | 
